Compound activity: PubChem, several laboratories
A selection: hits, their analogues and other compounds. The true share with any hit is near 4.9%.
STAT3 blocker: inhibitors of IL-6 induced STAT3 signaling | 0.89% of 190,000 active | U3A cells, IL-6 STAT3-luciferase reporter, luminescence; host cell line lacks STAT1 | AID 862 | inhibition, % at 5.5 µM;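 active = inhibition above the mean inhibition across all screened compounds plus 3 SD, cut at about 44% in these data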;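 note: 0% = DMSO only wells and 100% = 100 µM nifuroxazide control wells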
FLuc stim CS: firefly luciferase counter-screen for stimulation assays | P08659 | ATPlite luciferase biochemical, luminescence, 10 min; 0 = ATP-free wells, 1 = DMSO control | activation factor at 10 µM | 200,000 tested, under 10 active | AID 1027;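 active = luciferase activation factor, scaled between plate controls, of at least 2 with compound at 10 µM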
Target sequence (P08659 whole entry, looked up): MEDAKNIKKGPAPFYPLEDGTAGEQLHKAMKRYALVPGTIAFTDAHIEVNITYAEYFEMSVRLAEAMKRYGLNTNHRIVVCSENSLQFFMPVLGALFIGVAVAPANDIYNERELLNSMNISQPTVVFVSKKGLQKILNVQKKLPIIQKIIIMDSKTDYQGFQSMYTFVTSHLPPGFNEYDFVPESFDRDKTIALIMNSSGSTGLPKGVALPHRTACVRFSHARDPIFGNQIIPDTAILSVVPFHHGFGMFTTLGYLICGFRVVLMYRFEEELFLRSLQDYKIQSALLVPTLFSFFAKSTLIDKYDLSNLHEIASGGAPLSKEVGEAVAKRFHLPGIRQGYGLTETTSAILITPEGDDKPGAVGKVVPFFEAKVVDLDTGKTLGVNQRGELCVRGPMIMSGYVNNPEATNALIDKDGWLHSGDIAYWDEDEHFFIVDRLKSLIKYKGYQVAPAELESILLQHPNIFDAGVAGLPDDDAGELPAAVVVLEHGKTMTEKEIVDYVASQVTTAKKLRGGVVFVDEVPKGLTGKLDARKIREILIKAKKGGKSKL
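assay system = Luciferase/luciferin detection reagent, cell-free biochemical luciferase assay | also added = ATP substrate | times = 10 min post-reagent at room temperature | measured by = luminescence from luciferase reaction | measure = luciferase activation, seen as luminescence increase over controls | benchmarks = low control with PBS replacing ATP, high control enzyme plus ATP without compound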
FLuc inh counter: counter-screen for luciferase assay inhibitors: firefly luciferase inhibition. ATPLite firefly luciferase biochemical luminescence, 10 min. 1.5% of 200,000 active. P08659. inhibition, % at 10 µM;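 active = inhibition above about 50% when tested at 10 µM, limit read from the data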
STAT3 activator: STAT3 signaling activation; activation (% of control), % at 5.6 µM; AID 871; 0.91% of 190,000 active; U3A cells, IL-6 STAT3-luciferase reporter, luminescence; 100% = signal with IL-6 EC80 alone;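 active = activation above the screen-wide mean of compound activation plus 3 SD, cut at about 130% in these data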;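 note: 0% = background luminescence of wells with medium and substrate only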
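Test system: human U3A cells carrying STAT3-luciferase construct; control set: IL-6-only wells as 100% reference; timing: compound pre-incubation 1 h before IL-6, then 6 h stimulation at 37 °C; also added: IL-6 stimulus at 33 ng/mL final; evaluation: % activation versus median of IL-6-stimulated wells; detection: reporter luminescence signal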
STAT1 act: STAT1 signaling activation; NIH 3T3 STAT1-luciferase reporter, IFN-gamma, luminescence; 100% = IFN-gamma alone, no compound; activation (% of control), % at 5.5 µM; 2.6% of 200,000 active;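 active = activation above the screen-wide mean activation plus 3 SD, cut at about 130% in these data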;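 note: raw ratio to IFN-gamma control signal so 100% means no change and 0% no light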
STAT1 inh: STAT1 signaling inhibition; AID 920; 0.35% of 200,000 active; NIH 3T3 STAT1-luciferase reporter, IFN-gamma, luminescence; inhibition, % at 5.5 µM;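 active = inhibition above a set limit, the mean inhibition across all tested compounds plus 3 SD, cut at about 34% in these data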;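 note: 0% = IFN-gamma with DMSO and 100% = IFN-gamma with 300 µM nifuroxazide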
Numbers without * were called inactive.

Results for CC(=O)c1cnc2c(-c3ccc(Cl)cc3)cnn2c1C ?
STAT3 blocker: -3.0; FLuc stim CS: 1; FLuc inh counter: -1.1; STAT3 activator: 105.1; STAT1 act: 125.7; STAT1 inh: -27.2

What do the screens show for `Cc1ccc(C(=O)NC(=S)NCC2CCCO2)cc1` (stereo not drawn)?
STAT3 blocker: 15.2; FLuc stim CS: 1; FLuc inh counter: -1.0; STAT3 activator: 92.3; STAT1 act: 128.6*; STAT1 inh: -31.7

What do the screens show for `COc1ccc2c(c1)Cc1sc(NC(=O)c3cccs3)nc1-2`?
STAT3 blocker: 12.2; FLuc stim CS: 0.9; FLuc inh counter: 9.5; STAT3 activator: 91.0; STAT1 act: 149.3*; STAT1 inh: -68.8

What do the screens show for `O=C(N/N=C1\CCc2ccccc21)c1ccccc1O`?
STAT3 blocker: 24.4; FLuc stim CS: 0.1; FLuc inh counter: 89.5*; STAT3 activator: 76.1; STAT1 act: 103.9; STAT1 inh: -4.3

Results for Nc1ccc2nc(-c3ccccn3)[nH]c2c1 ?
STAT3 blocker: -13.2; FLuc stim CS: 0.6; FLuc inh counter: 44.9; STAT3 activator: 112.5; STAT1 act: 125.5; STAT1 inh: -27.4

How did COc1cccc(N/C=C/C(=O)c2ccc(Br)cc2)c1 do in these assays?
STAT3 blocker: 33.8; STAT3 activator: 76.1; STAT1 act: 161.6*; STAT1 inh: -72.8

How did CCCOc1ccc(/C=N/Nc2ccccc2[N+](=O)[O-])c(OCCC)c1 do in these assays?
STAT3 blocker: -2.0; FLuc stim CS: 1; FLuc inh counter: -3.0; STAT3 activator: 102.4; STAT1 act: 93.5; STAT1 inh: 7.3

How did CC(=O)N1CCN(c2ncnc3sc(-c4ccccc4)cc23)CC1 do in these assays?
STAT3 blocker: -19.0; FLuc stim CS: 1.1; FLuc inh counter: -5.8; STAT3 activator: 117.2; STAT1 act: 95.3; STAT1 inh: 3.9

How did CN(C)c1ccc(/C=N/NC(=O)c2sccc2-n2cccc2)cc1 do in these assays?
STAT3 blocker: 1.3; FLuc stim CS: 0.9; FLuc inh counter: 10.4; STAT3 activator: 100.6; STAT1 act: 129.6*; STAT1 inh: -33.7

How did Cc1ccc(CN2CCN(CCC(C)C)C(CCO)C2)s1 (stereo not drawn) do in these assays?
STAT3 blocker: 7.1; FLuc stim CS: 1; FLuc inh counter: -1.8; STAT3 activator: 98.2; STAT1 act: 98.2; STAT1 inh: 0.1

Results for CC(Oc1ccccc1)C(=O)Nc1nnc(C2CCCCC2)s1 (stereo not drawn) ?
STAT3 blocker: -4.1; FLuc stim CS: 1.1; FLuc inh counter: -5.4; STAT3 activator: 107.5; STAT1 act: 124.3; STAT1 inh: -28.1

What do the screens show for `COC(=O)c1ccc2nc(-c3ccc4c(c3)OCO4)cn2c1`?
STAT3 blocker: 89.0*; FLuc stim CS: 0.1; FLuc inh counter: 85.3*; STAT3 activator: 25.1; STAT1 act: 39.0; STAT1 inh: 66.3*

How did COc1cc2c(cc1NC(=O)C(C)Sc1nc3ccccc3n1C)oc1ccccc12 (stereo not drawn) do in these assays?
STAT3 blocker: -22.2; FLuc stim CS: 1.1; FLuc inh counter: -5.2; STAT3 activator: 119.2; STAT1 act: 96.5; STAT1 inh: 3.9

Results for CC(=O)Nc1ccc(-c2csc(NCc3ccco3)n2)cc1 ?
STAT3 blocker: -5.7; FLuc stim CS: 0.7; FLuc inh counter: 27.1; STAT3 activator: 108.0; STAT1 act: 137.1*; STAT1 inh: -45.9

Results for Cc1ccc(NC(=O)C(=O)NCC2CCCO2)cc1C (stereo not drawn) ?
STAT3 blocker: 0.5; FLuc stim CS: 0.9; FLuc inh counter: 9.0; STAT3 activator: 102.9; STAT1 act: 141.6*; STAT1 inh: -45.1

What do the screens show for `COc1ccc(C)cc1N(CC(=O)N/N=C/c1ccc2c(c1)OCO2)S(C)(=O)=O`?
STAT3 blocker: 1.3; FLuc stim CS: 1.1; FLuc inh counter: -6.2; STAT3 activator: 100.6; STAT1 act: 96.7; STAT1 inh: 2.1

Results for O=C(Nc1cccc(-c2nc3cc(Cl)ccc3o2)c1)C1CCCO1 (stereo not drawn) ?
STAT3 blocker: 5.5; FLuc stim CS: 1; FLuc inh counter: 3.4; STAT3 activator: 97.9; STAT1 act: 130.1*; STAT1 inh: -35.0

Results for Cc1cc(NC(=O)NC2CC(=O)N(c3ccc4c(c3)OCCO4)C2)no1 (stereo not drawn) ?
STAT3 blocker: 12.6; FLuc stim CS: 1.1; FLuc inh counter: -8.1; STAT3 activator: 93.0; STAT1 act: 93.9; STAT1 inh: 6.3

How did CN(C)c1ccc(NC(=S)NC(=O)/C=C/c2ccco2)cc1 do in these assays?
STAT3 blocker: -5.4; FLuc stim CS: 1.1; FLuc inh counter: -9.0; STAT3 activator: 106.3; STAT1 act: 108.9; STAT1 inh: -10.1

Results for O=C(N/N=C/c1cccs1)c1c[nH]c2ccccc12 ?
STAT3 blocker: -3.4; FLuc stim CS: 0.6; FLuc inh counter: 37.3; STAT3 activator: 102.5; STAT1 act: 128.6*; STAT1 inh: -31.5

Results for CCCCc1c(C)c2ccc(OCC(C)=O)cc2oc1=O ?
STAT3 blocker: -0.8; FLuc stim CS: 1; FLuc inh counter: 1.1; STAT3 activator: 105.5; STAT1 act: 133.0*; STAT1 inh: -36.3

How did N#CC(C#N)=C1C=CC=CN1/C(=C\c1ccccc1Cl)C(=O)c1ccccc1 do in these assays?
STAT3 blocker: 13.2; FLuc stim CS: 1.1; FLuc inh counter: -7.3; STAT3 activator: 95.4; STAT1 act: 68.0; STAT1 inh: 35.1*

How did Cc1[nH]c2ccccc2c1CCC(N)=O do in these assays?
STAT3 blocker: -2.2; FLuc stim CS: 1.1; FLuc inh counter: -7.9; STAT3 activator: 104.7; STAT1 act: 106.5; STAT1 inh: -7.1

Results for Cc1cccc(N=C2NN=C(c3c(C)[nH]c4ccccc34)CS2)c1 ?
STAT3 blocker: -1.8; FLuc stim CS: 1.1; FLuc inh counter: -7.2; STAT3 activator: 99.4; STAT1 act: 94.1; STAT1 inh: 8.5

What do the screens show for `CC1(C)CC(=O)c2cnc(N3CCc4ccccc4C3)nc2C1`?
STAT3 blocker: 1.7; FLuc stim CS: 0.9; FLuc inh counter: 11.5; STAT3 activator: 102.3; STAT1 act: 132.7*; STAT1 inh: -36.0

Results for O=C(O)c1ccccc1CSc1nc2ccccc2n1Cc1ccccc1C(=O)O ?
STAT3 blocker: 15.1; FLuc stim CS: 1.1; FLuc inh counter: -8.0; STAT3 activator: 96.3; STAT1 act: 101.9; STAT1 inh: -3.0

Results for CC1=NNC(=O)/C1=C\c1cn(-c2ccccc2)nc1-c1ccc(Cl)cc1 ?
STAT3 blocker: 61.3*; FLuc stim CS: 1.1; FLuc inh counter: -8.8; STAT3 activator: 55.2; STAT1 act: 119.5; STAT1 inh: -21.7

What do the screens show for `O=C1CC(/C=C/c2ccccc2)=Nc2ccccc2N1`?
STAT3 blocker: 8.6; FLuc stim CS: 0.7; FLuc inh counter: 30.4; STAT3 activator: 94.5; STAT1 act: 141.9*; STAT1 inh: -43.8
